Experimental data collected from several papers.
Target: Mitogen-activated protein kinase 13 (MAPK13, Homo sapiens, UniProt O15264)
Sequence (O15264 1-365, as in one of the studies): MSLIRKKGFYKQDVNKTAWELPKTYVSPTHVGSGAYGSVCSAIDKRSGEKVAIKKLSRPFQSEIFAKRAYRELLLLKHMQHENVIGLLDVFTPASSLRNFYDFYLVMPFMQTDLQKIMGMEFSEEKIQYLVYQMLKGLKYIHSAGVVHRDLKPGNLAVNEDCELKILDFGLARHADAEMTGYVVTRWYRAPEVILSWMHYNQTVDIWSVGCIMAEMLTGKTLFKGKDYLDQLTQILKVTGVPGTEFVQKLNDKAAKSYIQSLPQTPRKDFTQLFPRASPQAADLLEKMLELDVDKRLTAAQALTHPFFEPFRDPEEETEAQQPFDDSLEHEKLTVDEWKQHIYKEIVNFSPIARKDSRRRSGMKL

Compound	read-out	mode	method	tested at	quantity	value
O=C1Nc2ccc(Cl)cc2C1=Cc1cc(Cl)c(O)c(Cl)c1	cell-free assay	–	–	0.5 µM	remaining signal	97.8%
Nc1cnc(N2CCc3cc(S(=O)(=O)Nc4c(F)cc(Cl)cc4F)cc(N4CCCC4=O)c32)nc1	cell-free assay	–	competition with immobilised ligand	1 µM	remaining binding	100%
CCCOc1ccc(OC)c(F)c1C(=O)c1ccc(C(=O)N[C@@H]2CNC[C@H]2NC(=O)c2ccc3[nH]ncc3c2)cc1	enzyme activity	inhibitor	–	10 µM	remaining activity	93%
COc1cc(Nc2cnc(C#N)c(O[C@H](C)CN(C)C)n2)ncc1-c1cnn(C)c1	enzyme activity	inhibitor	radiometric	1 µM	remaining activity	87%
O=C(Nc1cccnn1)N1CCC(=Cc2cccc(Oc3ccc(C(F)(F)F)cn3)c2)CC1	cell-free assay	–	competition with immobilised ligand	1 µM	remaining binding	86%
Cn1c2c(c3ccc(Cl)c(Cl)c31)C(C#N)C1(CCCC1)NC2=O (centres unmarked)	thermal stability	–	DSF	10 µM	ΔTm	-0.1 °C
COc1cc2ncnc(Nc3ccc(Oc4ccccc4)cc3C)c2cc1OC	enzyme activity	inhibitor	–	1 µM	inhibition	1%
CN(C)C1CCN(CC#Cc2nn(C3CCCC3)c3nc(NCc4ccccc4)ncc23)C1 (centres unmarked)	enzyme activity	inhibitor	FRET	0.1 µM	inhibition	1%
O=C(NS(=O)(=O)c1ccc(NCC2CCOCC2)c([N+](=O)[O-])c1)c1ccc(N2CCN(Cc3ccc(C(F)(F)F)cc3-c3ccc(Cl)cc3)CC2)cc1Oc1cnc2[nH]ccc2c1	cell-free assay	–	competition with immobilised ligand	1 µM	remaining binding	99%
CNC(=O)c1cc2c(Oc3ccc(NC(=O)C4(C(=O)Nc5ccc(F)cc5)CC4)cc3)ccnc2cc1OC	enzyme activity	inhibitor	radiometric	1 µM	inhibition	83%
CC(C)(C)C(=O)c1sc(NC2CCCCC2)nc1N	enzyme activity	inhibitor	–	10 µM	remaining activity	102%
Cc1nc(C2CCN(C(=O)c3ccc(OC(F)(F)F)cc3N)CC2)c2ncc(N3CCN(C)CC3)cc2n1	cell-free assay	–	competition with immobilised ligand	1 µM	remaining binding	100%
FC(F)c1nc2ccccc2n1-c1nc(N2CCOCC2)nc(N2CCOCC2)n1	enzyme activity	inhibitor	–	10 µM	remaining activity	107%
CO[C@H]1CC[C@H](CNc2ccc(S(=O)(=O)NC(=O)c3ccc(N4CCN(CC5=C(c6ccc(Cl)cc6)CC(C)(C)CC5)CC4)cc3Oc3cnc4[nH]ccc4c3)cc2[N+](=O)[O-])CC1	cell-free assay	–	competition with immobilised ligand	1 µM	remaining binding	96%
CC(C)(C)c1nc(-c2cccc(NS(=O)(=O)c3c(F)cccc3F)c2F)c(-c2ccnc(N)n2)s1	enzyme activity	inhibitor	radiometric	1 µM	remaining activity	85%
CCCOc1ccc([C@H]2[C@H](C(=O)O)[C@@H](c3ccc4c(c3)OCO4)CN2CC(=O)Nc2c(CC)cccc2CC)cc1	cell-free assay	–	competition with immobilised ligand	1 µM	remaining binding	92%
CCN1CCC2(CC1)NC(=O)c1c(c3ccc(Cl)c(Cl)c3n1C)C2C#N (racemic)	thermal stability	–	DSF	10 µM	ΔTm	0.6 °C
Cc1ccc(NC(=O)c2ccc(CN3CCN(C)CC3)cc2)cc1Nc1nc(-c2cccnc2)cs1	cell-free assay	–	–	0.5 µM	remaining signal	101%
Cn1c2c(Cl)c(Cl)ccc2c2cc(N)[nH]c(=O)c21	thermal stability	–	DSF	10 µM	ΔTm	0.5 °C
Cc1ccc(Nc2nccc(N(C)c3ccc4c(C)n(C)nc4c3)n2)cc1S(N)(=O)=O	enzyme activity	inhibitor	–	10 µM	inhibition	0%
